Laboratory results published in ChEMBL document CHEMBL1125492, “The calanolides, a novel HIV-inhibitory class of coumarin derivatives from the tropical rainforest tree, Calophyllum lanigerum” (J Med Chem, 1992).

Experiments:
CEM-SS [1] = test: Concentration inhibiting HIV-1 induced cytopathic effects in human T-lymphoblastic cells(CEM-SS) and essentially halted HIV-1 replication.; assay type: functional, cell-based
Outline: (§1)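 CEM-SS cells kept in phenol-red-free RPMI 1640 with 5% fetal bovine serum, 2 mM L-glutamine and 50 μg/mL gentamicin, seeded at 2.0×10^5 cells/mL. Infected with HIV-1 RF (HTLV-III_RF) or left uninfected. Compound dissolved in DMSO, diluted in medium (final DMSO ≤1%), tested over <0.1 to >10 μM. Incubated 6 days at 37 °C, 5% CO2. Viability read by XTT-tetrazolium; quadruplicate infected wells, duplicate uninfected wells.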

CEM-SS [2] = test: Maximum protection of human T-lymphoblastic cells(CEM-SS) from cytopathic effects of HIV-1 by the compound; assay type: functional; outline: as §1
[3] = Apparent in vitro therapeutic induces(TI) of the compound; assay type: ADME
CEM-SS [4] = test: Potency to inhibit HIV-1 induced cytopathic effects in human T-lymphoblastic cells(CEM-SS) and essentially halted HIV-1 replication.; assay type: functional, cell-based; outline: as §1
CEM-SS [5] = test: Inhibition of HIV-1 replication in CEM-SS human lymphoblastoid cells in vitro; assay type: functional, cell-based
Outline: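 CEM-SS cells infected with HIV-1 RF and treated with a concentration range for 6 days at 37 °C, 5% CO2 (final DMSO ≤1%). Cell-free supernatant assayed for viral reverse transcriptase activity, p24 antigen and syncytium-forming units. Values expressed as percent of infected, untreated controls; each point is the mean of at least quadruplicate determinations.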

[6] = system: CEM-SS cells (Homo sapiens); test: Cytotoxicity against CEM-SS cells

Structure (SMILES)	IC50 (CEM-SS [1])	Max protection (CEM-SS [2])	Therapeutic indices [3]	EC50 (CEM-SS [4])	EC50 (CEM-SS [5])	IC50 [6]
CCCc1cc(=O)oc2c3c(c4c(c12)OC(C)(C)C=C4)O[C@H](C)[C@@H](C)[C@H]3OC	19 µM	35%				
CCCc1cc(=O)oc2c3c(c4c(c12)OC(C)(C)C=C4)O[C@H](C)[C@H](C)C3=O	27 µM					
CCCc1cc(=O)oc2c3c(c4c(c12)OC(C)(C)C=C4)O[C@H](C)[C@@H](C)[C@@H]3OC	21 µM					
CCCc1cc(=O)oc2c3c(c4c(c12)OC(C)(C)C=C4)O[C@H](C)[C@@H](C)[C@@H]3OC(C)=O	13 µM	100%	5 TI	2.7 µM		
CCCc1cc(=O)oc2c3c(c4c(c12)OC(C)(C)C=C4)O[C@H](C)[C@@H](C)[C@H]3O [(+)-CALANOLIDE B]	15 µM	100%	37 TI	0.4 µM		
CCCc1cc(=O)oc2c3c(c4c(c12)OC(C)(C)C=C4)O[C@H](C)[C@@H](C)[C@@H]3O [CALANOLIDE A]	20 µM	100%	200 TI	0.1 µM	0.08 µM	16 µM
CCCc1cc(=O)oc2c3c(c4c(c12)OC(C)(C)C=C4)O[C@H](C)[C@H](C)[C@@H]3O [CALANOLIDE C]	30 µM	30%				
CCCC1CC(=O)Oc2c(C(=O)C(C)C(C)O)c(O)c3c(c21)OC(C)(C)C=C3 (stereo unspecified) [CALANOLIDE E2]	25 µM					
